Reference: ChEMBL document CHEMBL1667850, “Indol-2-yl ethanones as novel indoleamine 2,3-dioxygenase (IDO) inhibitors” (Bioorg Med Chem, 2011)
Active and inactive are the calls of the source. The rule behind the calls is not given here.

Tests used:
[1] = target: T1, Indoleamine 2,3-dioxygenase 1 (Homo sapiens, UniProt P14902); assay: Inhibition of human IDO activity by spectrophotometry
Target sequence in this assay (P14902 whole entry): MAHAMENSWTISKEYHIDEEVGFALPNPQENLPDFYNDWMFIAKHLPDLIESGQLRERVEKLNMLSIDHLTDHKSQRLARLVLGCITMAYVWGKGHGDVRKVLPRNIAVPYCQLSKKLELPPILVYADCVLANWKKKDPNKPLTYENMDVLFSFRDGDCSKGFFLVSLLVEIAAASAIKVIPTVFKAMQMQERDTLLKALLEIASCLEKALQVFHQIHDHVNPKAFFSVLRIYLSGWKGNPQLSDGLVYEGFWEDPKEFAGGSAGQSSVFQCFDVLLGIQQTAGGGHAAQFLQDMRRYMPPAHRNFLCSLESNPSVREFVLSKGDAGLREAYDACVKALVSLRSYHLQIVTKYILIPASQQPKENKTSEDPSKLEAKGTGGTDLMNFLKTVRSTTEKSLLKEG

[2] = target: Indoleamine 2,3-dioxygenase 1 (Mus musculus) (UniProt P28776); assay: Inhibition of mouse IDO expressed in mouse P815B cells assessed as tryptophan degradation at 20 uM; type: cell-based
Summary of the method: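 2×10^5 cells per well incubated overnight at 37 °C in HBSS with 80 μM L-Trp and 20 μM compound. Supernatant was acetonitrile-precipitated and analysed by HPLC for Trp (280 nm) and kynurenine (360 nm). Percent inhibition of Trp degradation and kynurenine production was calculated relative to maximal activity.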

[3] = Cytotoxicity against mouse P815B cells at 20 uM by MTT assay; type: cell-based
Summary of the method: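 MTT viability on the cells left in wells after the 20 μM overnight IDO assay in HBSS at 37 °C. Culture medium (Iscove, 10% FCS, amino acids) and MTT were added for 3–4 h at 37 °C. Formazan was dissolved in SDS/DMF overnight at 37 °C and read at 570/650 nm.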

[4] = target: T1, Indoleamine 2,3-dioxygenase 1; assay: Inhibition of IDO
Target sequence in this assay (P14902 whole entry): as above

[5] = target: T1, Indoleamine 2,3-dioxygenase 1; assay: Inhibition of human IDO activity at 100 uM by spectrophotometry
Summary of the method: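 Recombinant N-His-tagged human IDO (Ala2–Gly403), expressed in E. coli BL21 AI and Ni-IMAC purified, 0.375 μg per well. Reaction in 50 mM phosphate pH 6.5 with 5 μM methylene blue, 40 mM ascorbate and 100 μM L-Trp, 60 min at room temperature. Stopped with 1 mM H2O2; change in OD320 read against a pre-enzyme baseline.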
Target sequence in this assay (P14902 whole entry, looked up): as the sequence (P14902 whole entry) above

Sequence of Indoleamine 2,3-dioxygenase 1 (Mus musculus) (P28776 whole entry, looked up): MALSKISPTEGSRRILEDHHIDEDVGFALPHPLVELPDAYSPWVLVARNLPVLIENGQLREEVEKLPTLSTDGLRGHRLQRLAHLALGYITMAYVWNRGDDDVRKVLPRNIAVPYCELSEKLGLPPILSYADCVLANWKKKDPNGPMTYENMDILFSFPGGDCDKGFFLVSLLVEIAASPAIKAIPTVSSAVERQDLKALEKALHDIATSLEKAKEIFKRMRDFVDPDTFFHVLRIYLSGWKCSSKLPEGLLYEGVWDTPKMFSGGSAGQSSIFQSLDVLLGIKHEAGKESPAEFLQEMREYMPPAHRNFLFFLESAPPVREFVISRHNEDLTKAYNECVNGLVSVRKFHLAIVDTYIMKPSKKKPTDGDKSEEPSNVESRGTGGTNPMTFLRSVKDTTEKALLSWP

## COc1ccc2[nH]c(C(=O)Cc3cccnc3)cc2c1OCc1ccccc1
[1]
  IC50: Not Active
[2]
  inhibition: inactive

## O=C(Cc1cccnc1)c1cc2ccccc2[nH]1
[1]; read-out: IC50
  IC50: 65 µM
[2]
  inhibition: 13%

## O=C(Cc1ccncc1)c1cc2ccccc2[nH]1
[1]
  IC50: Not Active
[2]
  inhibition: inactive

## COc1ccc2[nH]c(C(=O)Cc3cccnc3)cc2c1
[1]; read-out: IC50
  IC50: 49 µM

## O=C(Cc1cccnc1)c1cc2cc(OC(F)(F)F)ccc2[nH]1
[1]; read-out: IC50
  IC50: 13.1 µM
[2]
  inhibition: 12%

## COc1cc(OC)c2cc(C(=O)Cc3cccnc3)[nH]c2c1
[1]; read-out: IC50
  IC50: 45 µM
[3]
  Activity: Toxic

## COc1cccc2[nH]c(C(=O)Cc3cccnc3)cc12
[1]; read-out: IC50
  IC50: 58 µM
[2]
  inhibition: inactive

## O=C(Cc1cccnc1)c1cc2c(F)cccc2[nH]1
[1]; read-out: IC50
  IC50: 153 µM
[2]
  inhibition: 12%

## OC(Cc1cccnc1)c1cc2ccccc2[nH]1 (stereo not given)
[1]
  IC50: Not Active
[2]
  inhibition: inactive

## O=C(Cc1cccnc1)c1cc2cc(F)ccc2[nH]1
[1]; read-out: IC50
  IC50: 36 µM
[2]
  inhibition: 24%

## O=C(Nc1cccnc1)c1cc2ccccc2[nH]1
[1]; read-out: IC50
  IC50: 94 µM
[2]
  inhibition: inactive

## COc1ccc2[nH]c(C(=O)Cc3cccnc3)cc2c1O
[1]; read-out: IC50
  IC50: 63 µM
[2]
  inhibition: 11%

## Cn1c(C(=O)Cc2cccnc2)cc2ccccc21
[1]; read-out: IC50
  IC50: 34 µM
[2]
  inhibition: inactive

## O=C(Cc1cccnc1)c1cc2c(Cl)cc(Cl)cc2[nH]1
[1]; read-out: IC50
  IC50: 139 µM
[2]
  inhibition: inactive

## O=C(Cc1cccnc1)c1cc2c(O)cccc2[nH]1
[1]; read-out: IC50
  IC50: 83 µM
[2]
  inhibition: inactive

## O=C(Cc1cccnc1)c1cc2cc(Cl)ccc2[nH]1
[1]; read-out: IC50
  IC50: 24.6 µM
[2]
  inhibition: 24%

## COc1cccc2cc(C(=O)Cc3cccnc3)[nH]c12
[1]; read-out: IC50
  IC50: 82 µM
[2]
  inhibition: 6%

## c1ccc2c(c1)[nH]c1cnccc12 [NORHARMANE]
[4]
  Ki: 120 µM

## O=C(Cc1cccnc1)c1cc2cc([N+](=O)[O-])ccc2[nH]1
[1]
  IC50: Not Active
[2]
  inhibition: inactive

## CC(C(=O)c1cc2ccccc2[nH]1)c1cccnc1 (stereo not given)
[1]; read-out: IC50
  IC50: 141 µM
[2]
  inhibition: inactive

## Cc1ccc2[nH]c(C(=O)Cc3cccnc3)cc2c1
[1]; read-out: IC50
  IC50: 87 µM
[2]
  inhibition: 21%

## O=C(Cc1ccccn1)c1cc2ccccc2[nH]1
[1]; read-out: IC50
  IC50: 37 µM
[2]
  inhibition: 10%

## O/N=C(/Cc1cccnc1)c1cc2ccccc2[nH]1
[2]
  inhibition: 25%
[5]
  inhibition: 19.4%

## O=C(Cc1cccnc1)c1cc2cc(-c3ccccc3)ccc2[nH]1
[1]; read-out: IC50
  IC50: 96 µM
[2]
  inhibition: inactive

## c1cncc(CCc2cc3ccccc3[nH]2)c1
[1]
  IC50: Not Active
[2]
  inhibition: inactive

## O=C(Cc1cccnc1)c1cc2cc(Br)ccc2[nH]1
[1]; read-out: IC50
  IC50: 18 µM
[2]
  inhibition: inactive

## O=C(Cc1cnccn1)c1cc2ccccc2[nH]1
[1]; read-out: IC50
  IC50: 26.2 µM
[2]
  inhibition: inactive

## O=C(Cc1cccnc1)c1[nH]c2ccccc2c1Br
[1]
  IC50: Not Active
[2]
  inhibition: inactive

## O=C(Cc1cccnc1)c1cc2cc(O)ccc2[nH]1
[1]; read-out: IC50
  IC50: 37 µM
[2]
  inhibition: inactive

## O=C(Cc1ccccc1)c1cc2ccccc2[nH]1
[1]; read-out: IC50
  IC50: 29 µM
[2]
  inhibition: inactive

## O=C(Cc1cccnc1)c1cc2ccc(F)cc2[nH]1
[1]; read-out: IC50
  IC50: 43 µM
[2]
  inhibition: inactive
